# Assay results from different studies.
# Organism: Klebsiella pneumoniae
# Observed: microbial growth
SMILES,method,strain,MIC [µg/mL]
Fc1c(F)c(F)c(F)c(F)c1F,,ATCC13883,> 250
COC(=O)c1cc(-c2cccc(NC(=O)Nc3ccccc3C)c2)on1,broth dilution,BAA1705,> 64
Fc1c(F)c(F)c(-c2c(F)c(F)c(F)c(F)c2F)c(F)c1F,,ATCC13883,> 250
COC(=O)c1cc(-c2ccc(OC)c(NC(=O)Nc3ccc(Cl)c(Cl)c3)c2)on1,broth dilution,BAA1705,> 64
CCCCCCC#Cc1cncc(-c2nnc(SCc3cc([N+](=O)[O-])cc([N+](=O)[O-])c3)n2C)c1,,,≥ 20
Cc1c(NN=C(C#N)C2=NC(=O)CS2)c(=O)n(-c2ccccc2)n1C,broth dilution,,0.98
CCCCCCC#Cc1cncc(-c2nnc(Sc3ccc([N+](=O)[O-])cc3[N+](=O)[O-])n2C)c1,,,≥ 20
CN[C@@H]1[C@H](O)[C@H](NC)[C@H]2O[C@@]3(O)C(=O)C[C@@H](C)O[C@H]3O[C@@H]2[C@H]1O,broth dilution,ATCC33495,> 200
CCCCCCCCCC(=O)N[C@@H](Cc1c[nH]c2ccccc12)C(=O)N[C@H](CC(N)=O)C(=O)N[C@@H](CC(=O)O)C(=O)N[C@@H]1C(=O)NCC(=O)N[C@@H](CCCN)C(=O)N[C@@H](CC(=O)O)C(=O)N[C@H](C)C(=O)N[C@@H](CC(=O)O)C(=O)NCC(=O)N[C@H](CO)C(=O)N[C@@H]([C@H](C)CC(=O)O)C(=O)N[C@@H](CC(=O)c2ccccc2N)C(=O)O[C@@H]1C,broth dilution,ATCC10031,> 64
COC(=O)c1cc(-c2cccc(NC(=O)Nc3cccc(C#N)c3)c2)on1,broth dilution,BAA1705,> 64
